Screens deposited in PubChem BioAssay by Broad Institute.
Rows were chosen to be rich in hits. Some 2.7% of all compounds tested hit in one or more screens of this group.
SIRT5 block = blocks human SIRT5 desuccinylation of peptide; Q9NXA8; Purified SirT5, succinyl-peptide AMC, trypsin-coupled fluorescence; inhibition, % at 15 µM; 330,000 compounds, 1.1% hits; AID 652115; in the data active = inhibition above about 15%; inconclusive = no clear call, values can overlap the other calls
Target sequence (Q9NXA8 whole entry, looked up): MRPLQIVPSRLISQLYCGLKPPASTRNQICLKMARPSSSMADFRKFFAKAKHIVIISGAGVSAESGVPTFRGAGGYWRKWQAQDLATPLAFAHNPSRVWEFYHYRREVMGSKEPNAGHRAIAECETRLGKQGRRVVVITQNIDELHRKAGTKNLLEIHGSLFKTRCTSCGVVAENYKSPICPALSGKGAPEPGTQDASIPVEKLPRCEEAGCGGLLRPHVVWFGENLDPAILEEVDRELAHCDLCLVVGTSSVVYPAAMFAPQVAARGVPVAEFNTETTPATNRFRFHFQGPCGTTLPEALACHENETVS
S100A4 MyoIIA = S100A4-myosin IIA interaction inhibition. 360,000 compounds, 0.14% hits. P26447. S100A4/TAMRA-MyoIIA peptide fluorescence polarization. AID 652163. inhibition, % at 10.7 µM;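 active = mean inhibition of at least 70% across replicates, with every replicate also reaching that level; inconclusive = mean inhibition reaches 70% but some replicates fall short; inactive = mean inhibition below 70%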
Target sequence (P26447 whole entry, looked up): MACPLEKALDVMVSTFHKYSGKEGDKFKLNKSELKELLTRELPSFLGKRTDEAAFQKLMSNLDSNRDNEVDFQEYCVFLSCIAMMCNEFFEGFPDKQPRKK
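Material: human S100A4 monomer with TAMRA-labelled myosin IIA peptide; buffer or medium: HEPES pH 7.2 with CaCl2, KCl, NaCl, DTT, Triton; compound dosing: one concentration per compound; schedule: 5 min incubation before reading; benchmarks: neutral control DMSO, positive control TFP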
MLL AF4-AF9 inh = blocks AF4 peptide binding to human AF9 | AlphaScreen, biotin-AF4 peptide binding to FLAG-AF9 | inhibition, % at 10 µM | 350,000 compounds, 0.47% hits;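 active = every replicate reaching a set inhibition limit, whatever the replicate mean, cut at about 25% in these data; inconclusive = mean inhibition reaches that limit but some replicates miss it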;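 also: 0% = plate neutral control median and 100% = total signal loss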
CaV13 ICDI inh = Primary screen for inhibitors of IQ motif and Ca2+-dependent inactivation inhibitor domain binding in CACNA1D, Förster resonance energy transfer in living cells, …. inhibition, % at 12.3 µM. AID 743397. HEK cells, CFP/YFP FRET ICDI-IQ, plate reader, 10 min; percent FRET-ratio fall versus neutral wells. 340,000 compounds, 0.098% hits;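 active = mean replicate inhibition of at least 30% and at least 1% of replicates passing that level; inconclusive = only one of the two criteria is met; inactive = neither criterion is met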;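 also: 0% = median of the neutral control wells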
DENV2 CPE = protects cells from dengue virus 2 cytopathic effect. DENV2-infected cells, cytopathic effect rescue, plate reader. CPE inhibition, % at 9.99 µM. 350,000 compounds, 1.7% hits; in the data active = CPE inhibition above about 20%, passing the limit was not always enough; inconclusive = no clear call, values can overlap the other calls; tested in BHK-21 cells;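 also: 0% = median of neutral control wells and 100% = median of positive control wells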
The depositor's hits bear a star; ? = inconclusive; . = not tested or not shown; ! = a repeat was not active.

SMILES | SIRT5 block | S100A4 MyoIIA | MLL AF4-AF9 inh | CaV13 ICDI inh | DENV2 CPE
O=C(Cc1ccccn1)NCC[C@@H]1CC[C@@H](NS(=O)(=O)c2ccc(Cl)cc2)[C@@H](CO)O1 | 1 | -23 | 0 | . | 34*
C[C@H](CO)N1C[C@H](C)[C@@H](CN(C)Cc2ccccc2)Oc2c(NS(C)(=O)=O)cccc2C1=O | 0 | -5 | 1 | . | 39*!
C[C@H](CO)N1C[C@H](C)[C@@H](CN(C)Cc2ccc(-c3ccccc3)cc2)Oc2ccc(NS(=O)(=O)c3ccccc3)cc2CC1=O | 18* | -2 | 1 | . | -26
O=S1(=O)CCO[C@H]2Cc3ccccc3[C@H]2N1Cc1cccc(Cl)c1 | . | -5 | -6 | -6 | ?
CC(C)OC(=O)C[N+](C)(C)CCN1C(=O)C2C(c3ccccc3)C=CC(c3ccccc3)C2C1=O (configuration not stated) | 26* | -3 | 2 | -5 | 3
COC(=O)C1=C(C)N(Cc2ccccc2C(F)(F)F)C(=NCc2ccccc2C(F)(F)F)NC1c1ccc(C(F)(F)F)cc1 (configuration not stated) | 0 | 1 | . | -8 | 13
N#C[C@H]1[C@H](c2ccc(-c3cccc(F)c3)cc2)[C@@H](CO)N1c1nc(-c2ccccc2)cs1 | 2 | -18 | -9 | . | 38*
Cc1noc(C)c1S(=O)(=O)Nc1cccc2c1O[C@H](CN(C)C(=O)Nc1ccc(C(F)(F)F)cc1)[C@H](C)CN([C@@H](C)CO)C2=O | 0 | -76 | 2 | . | 0
CO[C@H]1CN(C)C(=O)c2cc(NS(=O)(=O)c3ccc(-c4ccccc4)cc3)ccc2OC[C@H](C)NC[C@@H]1C | 2 | -2 | 4 | . | 23*
Cc1noc(C)c1NC(=O)N[C@H]1CC[C@H](CCNC(=O)C2CCCC2)O[C@@H]1CO | 2 | 1 | -2 | . | 20*
Cc1cnc(C)c(N2CCN(Cc3nc(-c4ccc(C)o4)oc3C)CC2)n1 | -2 | 5 | 5 | -6 | .
Cc1noc(C)c1NC(=O)N(C)C[C@@H]1Oc2ncc(C#CCN(C)C)cc2C(=O)N([C@@H](C)CO)C[C@@H]1C | -17 | 10 | -1 | . | 25*
COCCCNC(=O)c1ccc2c(=O)n(Cc3ccc4c(c3)OCO4)c(=S)[nH]c2c1 | . | . | . | -5 | .
COc1ccc(CNC(=O)c2cc(C3CC3)nc3c2cnn3C(C)C)cc1 | -2 | -13 | 32* | -5 | -3
O=C(C[C@@H]1CC[C@H]2[C@@H](COC[C@@H](O)CN2CCC(F)(F)F)O1)NCC1CC1 | -2 | 4 | -1 | . | -3
C[C@H](NC(=O)C[C@H]1C[C@@H]2c3cc(NC(=O)NC4CCCC4)ccc3O[C@@H]2[C@@H](CO)O1)c1ccccc1 | 0 | 4 | -2 | . | -7
Cc1nonc1CN(C)C(=O)CC1C(=O)NCCN1Cc1c(F)cccc1Cl (configuration not stated) | -1 | 0 | -1 | 5 | -2
O=C(Cc1ccccc1)N[C@@H]1CC[C@H](CC(=O)N2CCCCC2)O[C@H]1CO | -2 | 4 | 0 | . | -2
O=C(O)CSc1ncnc2c1sc1nc(-c3ccccc3)c3c(c12)CCC3 | 18* | -15 | -7 | -6 | 12
COc1ccc(S(=O)(=O)N(C)C[C@H]2Oc3c(NC(=O)C4CCCCC4)cccc3C(=O)N([C@H](C)CO)C[C@H]2C)cc1 | -1 | -4 | 0 | . | -5
C[C@@H]1CN([C@@H](C)CO)C(=O)c2cc(NC(=O)CCN3CCOCC3)ccc2O[C@H]1CN(C)Cc1ccc(C(=O)O)cc1 | 4 | -3 | -1 | . | -2
CC(C)(C)[C@H]1CCC(=O)N([C@H](CSc2ccccc2)Cc2ccccc2)CC1 | 1 | 10 | -29 | 34* | 0
O=C(NC1CCC1)[C@@H]1[C@@H](CO)[C@@H]2Cn3c(ccc(C4=CCCCC4)c3=O)[C@@H]2N1C(=O)C1CCOCC1 | -13 | -6 | 2 | . | 56*
CCCNC(=O)C[C@H]1C[C@@H]2c3cc(NC(=O)NC4CCCCC4)ccc3O[C@@H]2[C@@H](CO)O1 | -3 | -6 | 2 | . | -5
C[C@@H]1CCCCO[C@@H](CN(C)C(=O)CCCN(C)C)[C@@H](C)CN([C@H](C)CO)C(=O)c2cc(NC(=O)C3CCCCC3)ccc2O1 | -2 | 3 | -1 | . | 1
Cc1nc(C(F)(F)F)ccc1C(=O)N1CCC1(C)C(=O)NS(=O)(=O)c1ccc(Cl)cc1 (configuration not stated) | 6 | -2 | 3 | -6 | 8
C[C@@H]1CN([C@@H](C)CO)S(=O)(=O)c2ccc(Br)cc2O[C@H]1CN(C)C(=O)CN(C)C | 1 | 1 | -2 | -9 | 18
